The source of these data is ChEMBL document CHEMBL1150393, “Evaluation of radiolabeled (hetero)aromatic analogues of N-(2-diethylaminoethyl)-4-iodobenzamide for imaging and targeted radionuclide therapy of melanoma” (J Med Chem, 2008).

Assay type in all cases: ADME, organism-based
Holding throughout (conditions): in vivo

The nature of series [1]: Biodistribution in gall bladder of C57BL/6 mouse bearing mouse B16-F0 cells at 0.74 to 0.92 MBq, iv after 1 hr. In outline: (§1)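 Male C57BL6 mice with s.c. left-flank B16-F0 melanoma (5 × 10⁵ cells in PBS). Two mice per time point frozen in liquid nitrogen after CO₂ sacrifice. Eight 40 µm whole-body cryosections per mouse read by multiwire proportional counter. cpm/mm² converted to kBq/g and expressed as %ID/g.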

Series [2] can be described thus: Biodistribution in glandula seminalis of C57BL/6 mouse bearing mouse B16-F0 cells at 0.74 to 0.92 MBq, iv after 3 hrs. In outline: as §1
A short description of series [3]: Biodistribution in glandula seminalis of C57BL/6 mouse bearing mouse B16-F0 cells at 0.74 to 0.92 MBq, iv after 6 hrs. Put shortly: as §1
The nature of series [4]: Biodistribution in glandula seminalis of C57BL/6 mouse bearing mouse B16-F0 cells at 0.74 to 0.92 MBq, iv after 1 hr. Put shortly:
as §1

Series [5] in a line: Biodistribution in intestinal content of C57BL/6 mouse bearing mouse B16-F0 cells at 0.74 to 0.92 MBq, iv after 72 hrs. Put shortly:
as §1

In series [6] the test system is Brain. Kind of series: Biodistribution in brain of C57BL/6 mouse bearing mouse B16-F0 cells at 0.74 to 0.92 MBq, iv after 24 hrs. In outline:
as §1

Another series has as its system Blood. Kind of series: Biodistribution in blood of C57BL/6 mouse bearing mouse B16-F0 cells at 0.74 to 0.92 MBq, iv after 24 hrs. In outline:
as §1

Series [7] is described as follows: Ratio of drug level in tumor to brain of C57BL/6 mouse bearing mouse B16-F0 cells at 0.74 to 0.92 MBq, iv after 24 hrs. Put shortly: (§2)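 Tumour and organ radioactive concentrations came from whole-body cryosection counting (40 µm slices, eight per mouse, two mice per time) after tail-vein injection of the [¹²⁵I]-labelled compound (0.1 µmol) into male C57BL6 mice bearing s.c. B16-F0 melanoma. Each value is the ratio of the tumour concentration to the organ concentration.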

Series [8] can be described thus: Ratio of drug level in tumor to brain of C57BL/6 mouse bearing mouse B16-F0 cells at 0.74 to 0.92 MBq, iv after 72 hrs. In outline:
as §2

The subject of series [9] is Brain. The series is described as follows: Biodistribution in brain of C57BL/6 mouse bearing mouse B16-F0 cells at 0.74 to 0.92 MBq, iv after 72 hrs. Put shortly: as §1
A further series deals with Liver. The series is described as follows: Biodistribution in liver of C57BL/6 mouse bearing mouse B16-F0 cells at 0.74 to 0.92 MBq, iv after 72 hrs. Put shortly:
as §1

For a further series, the system named is Kidney. The series is described as follows: Biodistribution in kidney of C57BL/6 mouse bearing mouse B16-F0 cells at 0.74 to 0.92 MBq, iv after 72 hrs. Put shortly: as §1
A further series deals with Muscle tissue. The series is described as follows: Biodistribution in muscle of C57BL/6 mouse bearing mouse B16-F0 cells at 0.74 to 0.92 MBq, iv after 24 hrs. Put shortly: as §1
In the next series the test system is Pancreas. The series is described as follows: Biodistribution in pancreas of C57BL/6 mouse bearing mouse B16-F0 cells at 0.74 to 0.92 MBq, iv after 24 hrs. Put shortly:
as §1

The next series deals with Bone marrow. Kind of series: Biodistribution in bone marrow of C57BL/6 mouse bearing mouse B16-F0 cells at 0.74 to 0.92 MBq, iv after 1 hr. In outline:
as §1

For `CCN(CC)CCNC(=O)c1ccc([125I])nc1.Cl.Cl`, the Drug uptake came out at 8.68 % ID/g in series [1], 3.78 % ID/g in [2], 3.55 % ID/g in [3] and 6.79 % ID/g in [4].

As for `CCN(CC)CCNC(=O)c1c[nH]c2ccc([125I])cc2c1=O.Cl.Cl`, the Drug uptake was 0.7 % ID/g in series [5], 0.04 % ID/g with Brain [6], 0.22 % ID/g with Blood and 0.1 % ID/g with Brain [9]. In addition, the Ratio in series [7] was found to be 68.5; in series [8] it was 23.5.

With `CCN(CC)CCNC(=O)c1ccc2cc([125I])ccc2n1.Cl.Cl`, in the series with Liver, the Drug uptake is recorded as 1.23 % ID/g.

`CCN(CC)CCNC(=O)c1cc2cc([125I])ccc2[nH]1.Cl`: the Drug uptake in the series on Kidney is 0.71 % ID/g; in the series on Liver, 0.61 % ID/g; in the series with Blood, 0.1 % ID/g; in the series with Muscle tissue, 0.19 % ID/g; in the series with Pancreas, 0.09 % ID/g.

In the series with Bone marrow, `CCN(CC)CCNC(=O)c1cnc2cc([125I])ccc2n1.Cl.Cl` registered a Drug uptake of 4.58 % ID/g.
